What was measured:
Format in all cases: functional
[1] = system: Staphylococcus warneri; test: Antibacterial activity against Staphylococcus warneri assessed as inhibition of microbial growth incubated for 18 to 22 hrs by broth microdilution method
Summary of the method: (§1)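 Broth microdilution in Mueller-Hinton II broth following NCCLS recommendations; compounds dissolved in DMSO.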

[2] = system: Nakaseomyces glabratus; test: Antifungal activity against Candida glabrata clinical isolates assessed as inhibition of microbial growth incubated for 24 hrs by broth microdilution method
Summary of the method: (§2)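 Twenty-two clinical Candida isolates (8 C. albicans, 4 C. glabrata, 3 C. tropicalis, 3 C. krusei, 2 C. parapsilosis, 2 C. sake) were identified by colony morphology and biochemistry and subcultured at 35 °C for purity. Compounds were dissolved in DMSO and tested by broth microdilution in Sabouraud dextrose broth per NCCLS/CLSI/EUCAST guidance. Values are geometric mean MIC per species (µg/mL).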

[3] = system: Staphylococcus aureus; test: Antibacterial activity against Staphylococcus aureus assessed as inhibition of microbial growth incubated for 18 to 22 hrs by broth microdilution method; summary of the method: as §1
[4] = system: Pichia kudriavzevii; test: Antifungal activity against Candida krusei clinical isolates assessed as inhibition of microbial growth incubated for 24 hrs by broth microdilution method; summary of the method: as §2
[5] = system: Proteus mirabilis; test: Antibacterial activity against Proteus mirabilis assessed as inhibition of microbial growth incubated for 18 to 22 hrs by broth microdilution method; summary of the method: as §1
[6] = system: Escherichia coli; test: Antibacterial activity against Escherichia coli assessed as inhibition of microbial growth incubated for 18 to 22 hrs by broth microdilution method; summary of the method: as §1
[7] = system: Enterococcus faecalis; test: Antibacterial activity against Streptococcus faecalis assessed as inhibition of microbial growth incubated for 18 to 22 hrs by broth microdilution method; summary of the method: as §1
[8] = system: Klebsiella oxytoca; test: Antibacterial activity against Klebsiella oxytoca assessed as inhibition of microbial growth incubated for 18 to 22 hrs by broth microdilution method; summary of the method: as §1
[9] = system: Candida parapsilosis; test: Antifungal activity against Candida parapsilosis clinical isolates assessed as inhibition of microbial growth incubated for 24 hrs by broth microdilution method; conditions: Lodderomyces parapsilosis; summary of the method: as §2
[10] = system: [Candida] sake; test: Antifungal activity against Candida sake clinical isolates assessed as inhibition of microbial growth incubated for 24 hrs by broth microdilution method; conditions: Fermentozyma sake; summary of the method: as §2
[11] = system: Enterobacter; test: Antibacterial activity against Enterobacter spp. assessed as inhibition of microbial growth incubated for 18 to 22 hrs by broth microdilution method; summary of the method: as §1
[12] = system: Candida tropicalis; test: Antifungal activity against Candida tropicalis clinical isolates assessed as inhibition of microbial growth incubated for 24 hrs by broth microdilution method; summary of the method: as §2
[13] = system: Candida albicans; test: Antifungal activity against Candida albicans clinical isolates assessed as inhibition of microbial growth incubated for 24 hrs by broth microdilution method; summary of the method: as §2

| MIC [1] [µg/mL] | MIC [2] [µg/mL] | MIC [3] [µg/mL] | MIC [4] [µg/mL] | MIC [5] [µg/mL] | MIC [6] [µg/mL] | MIC [7] [µg/mL] | MIC [8] [µg/mL] | MIC [9] [µg/mL] | MIC [10] [µg/mL] | MIC [11] [µg/mL] | MIC [12] [µg/mL] | MIC [13] [µg/mL] | Structure (SMILES) |
| --- | --- | --- | --- | --- | --- | --- | --- | --- | --- | --- | --- | --- | --- |
| ≥ 256 | 2 | ≥ 256 | 16 | ≥ 256 | ≥ 256 | ≥ 256 | ≥ 256 | 8 | 32 | ≥ 256 | 8 | 8 | CCC/C(C)=N\N=C1\SCC(=O)N1Cc1ccccc1 |
| ≥ 256 | 2 | ≥ 256 | 8 | ≥ 256 | ≥ 256 | ≥ 256 | ≥ 256 | 8 | 8 | ≥ 256 | 8 | 8 | C=CCC/C(C)=N\N=C1\SCC(=O)N1Cc1ccccc1 |
| ≥ 256 | 4 | ≥ 256 | 2 | ≥ 256 | ≥ 256 | ≥ 256 | ≥ 256 | 2 | 2 | ≥ 256 | 2 | 2 | C/C(=N/N=C1/SCC(=O)N1Cc1ccccc1)C1CC1 |
| ≥ 256 | 256 | ≥ 256 | 256 | ≥ 256 | ≥ 256 | ≥ 256 | ≥ 256 | 256 | 256 | ≥ 256 | 256 | 256 | CC(C)=N/N=C1/SCC(=O)N1Cc1ccccc1 |
| ≥ 256 | 2 | ≥ 256 | 8 | ≥ 256 | ≥ 256 | ≥ 256 | ≥ 256 | 8 | 8 | ≥ 256 | 32 | 32 | CCC(CC)=N/N=C1/SCC(=O)N1Cc1ccccc1 |
| ≥ 256 | 4 | ≥ 256 | 4 | ≥ 256 | ≥ 256 | ≥ 256 | ≥ 256 | 8 | 8 | ≥ 256 | 4 | 4 | CCC/C(CC)=N\N=C1\SCC(=O)N1Cc1ccccc1 |
| ≥ 256 | 8 | ≥ 256 | 4 | ≥ 256 | ≥ 256 | ≥ 256 | ≥ 256 | 4 | 4 | ≥ 256 | 8 | 8 | CC1CCC/C1=N/N=C1/SCC(=O)N1Cc1ccccc1 (stereo unspecified) |
| ≥ 256 | 8 | ≥ 256 | 16 | ≥ 256 | ≥ 256 | ≥ 256 | ≥ 256 | 16 | 16 | ≥ 256 | 16 | 8 | CC1CCC(=N/N=C2/SCC(=O)N2Cc2ccccc2)CC1 (stereo unspecified) |
| ≥ 256 | 8 | ≥ 256 | 16 | ≥ 256 | ≥ 256 | ≥ 256 | ≥ 256 | 16 | 16 | ≥ 256 | 16 | 8 | C/C(CC(C)C)=N/N=C1/SCC(=O)N1Cc1ccccc1 |
| ≥ 256 | 2 | ≥ 256 | 16 | ≥ 256 | ≥ 256 | ≥ 256 | ≥ 256 | 4 | 16 | ≥ 256 | 32 | 16 | CC1CCCC/C1=N/N=C1/SCC(=O)N1Cc1ccccc1 (stereo unspecified) |
| ≥ 256 | 32 | ≥ 256 | 4 | ≥ 256 | ≥ 256 | ≥ 256 | ≥ 256 | 8 | 4 | ≥ 256 | 16 | 128 | CCCC/C(CC)=N\N=C1\SCC(=O)N1Cc1ccccc1 |
| ≥ 256 | 16 | ≥ 256 | 16 | ≥ 256 | ≥ 256 | ≥ 256 | ≥ 256 | 8 | 32 | ≥ 256 | 8 | 8 | CC/C(C)=N\N=C1\SCC(=O)N1Cc1ccccc1 |

Source: ChEMBL document CHEMBL4190362, “Synthesis, biological evaluation and quantitative structure-active relationships of 1,3-thiazolidin-4-one derivatives. A promising chemical scaffold endowed with high antifungal potency and low cytotoxicity” (Eur J Med Chem, 2017)
